Source: PubChem BioAssay (several laboratories)
SR-BI DiI inh: inhibitors of mouse SR-BI mediated HDL lipid uptake; Q61009; ldlA[mSR-BI] CHO cells, DiI-HDL uptake fluorescence, 3 h; inhibition, % at 12.5 µM; 320,000 tested, 0.96% active; AID 488896;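 active means mean replicate inhibition of at least 70% and a set share of replicates each scoring 70 or more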;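 further: 0% = median of neutral control wells and 100% = median of positive control wells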
Target sequence (Q61009 whole entry, looked up): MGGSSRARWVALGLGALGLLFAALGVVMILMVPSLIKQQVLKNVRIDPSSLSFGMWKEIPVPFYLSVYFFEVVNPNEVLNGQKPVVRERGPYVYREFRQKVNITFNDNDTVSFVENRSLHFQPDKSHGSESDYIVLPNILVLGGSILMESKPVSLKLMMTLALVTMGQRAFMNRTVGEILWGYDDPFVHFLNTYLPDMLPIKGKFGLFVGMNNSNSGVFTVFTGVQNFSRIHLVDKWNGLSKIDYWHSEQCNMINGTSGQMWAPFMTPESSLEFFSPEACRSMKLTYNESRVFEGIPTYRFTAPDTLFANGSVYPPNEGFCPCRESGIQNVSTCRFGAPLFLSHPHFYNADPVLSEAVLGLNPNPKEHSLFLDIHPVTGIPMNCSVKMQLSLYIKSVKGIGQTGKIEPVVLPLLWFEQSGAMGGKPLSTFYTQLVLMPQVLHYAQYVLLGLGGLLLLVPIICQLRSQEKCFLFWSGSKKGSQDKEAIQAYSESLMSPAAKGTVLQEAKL
SR-BI uptake up: activators of SR-BI mediated HDL lipid uptake | CHO ldlA[mSR-BI] cells, DiI-HDL uptake fluorescence, 3 h; 100 = double the neutral-control signal | activation, % at 12.5 µM | 320,000 tested, 0.096% active;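 active means mean replicate activation of at least 60% and every replicate at or above 60%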;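 further: 0% = median plate neutral-control signal and 100% = twice that signal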
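material = CHO ldlA[mSR-BI] cells | medium = Ham's F12 with 0.5% BSA, HEPES 25 mM, pH 7.4 | reagent = fluorescent DiI-HDL, 10 µg/mL final | compound dosing = single-point compound dose | incubation = 3 h, 37 °C | measured by = bottom-read fluorescence, 550/595 nm | measure = HDL uptake via cellular fluorescence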
H9c2 TAG inh: reduces triacylglycerol accumulation in H9c2 cells. inhibition, % at 12.5 µM. 230,000 tested, 0.66% active. Nile Red lipid (TAG) fluorescence; cells loaded with 200 µM oleic acid;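 active means pattern-corrected inhibition of lipid staining of at least 50% with the nuclear-stain viability signal not falling by more than 50%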;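 further: 0% = DMSO wells and 100% = triacsin C control wells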
SMARCA2 act: increases SMARCA2 function in MMTV reporter cells; MG213 cells, MMTV-luciferase reporter, dexamethasone, overnight; activation, % at 9.1 µM; 370,000 tested, 1% active; AID 652017; in the data active means activation above about 7.8%;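 further: 0% = vehicle wells and 100% = reference activator wells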
Vif inh: blocks HIV Vif function | AID 602346 | inhibition, % at 7.49 µM | 340,000 tested, 0.35% active | HEK293T cells, Vif self-association by quenched fluorescence, imaging, 24 h; in the data active means inhibition above about 50%, passing the limit was not always enough
An asterisk follows results filed as active. This is a sample that favours compounds with a hit; in the whole collection about 2.5% have one here.

How did COc1ccc(C(C)C)cc1S(=O)(=O)Nc1cccnc1 do in these assays?
H9c2 TAG inh: 3.0; SMARCA2 act: -6.1

Results for Brc1nc(-c2ccccc2)nc(-c2ccccc2)c1Br ?
H9c2 TAG inh: 26.8; SMARCA2 act: 0.7; Vif inh: 69.5*

How did COc1ccc(CNC(=O)CN2CCN(S(=O)(=O)c3c(C)c(C)cc(C)c3C)CC2)cc1OC do in these assays?
SR-BI DiI inh: 55.7; SR-BI uptake up: -55.7; H9c2 TAG inh: -7.0; SMARCA2 act: 2.9

How did CN(CC(=O)Nc1ccccc1C(=O)NC1CC1)Cc1ccc(Cl)cc1 do in these assays?
SR-BI DiI inh: -3.6; SR-BI uptake up: 3.6; H9c2 TAG inh: 3.3; SMARCA2 act: 7.9*; Vif inh: -8.7

How did CCOCCCNC(=O)c1ccccc1OC1CCN(S(C)(=O)=O)CC1 do in these assays?
SR-BI DiI inh: 0.3; SR-BI uptake up: -0.3; H9c2 TAG inh: -8.6; SMARCA2 act: 4.7; Vif inh: 1.0

What do the screens show for `Oc1ccccc1C1SC(c2ccccc2O)SC(c2ccccc2O)S1` (stereo unspecified)?
SR-BI DiI inh: 1.0; SR-BI uptake up: -1.0; H9c2 TAG inh: -34.3; SMARCA2 act: -1.7; Vif inh: 59.5*

What do the screens show for `CCc1ccc(N2C(=O)/C(=C/c3cccs3)N(CC(=O)OC)C2=S)cc1`?
SR-BI DiI inh: 29.3; SR-BI uptake up: -29.3; SMARCA2 act: -3.3; Vif inh: 116.1*

How did Cc1ccc(C)c(N=Nc2ccc(O)c3ncccc23)c1 do in these assays?
SR-BI DiI inh: 38.6; SR-BI uptake up: -38.6; H9c2 TAG inh: 108.3*; SMARCA2 act: -5.1; Vif inh: 3.7

Results for COc1ccc(OC)c(CN2CCN(C(=O)c3ccc(C)c(S(=O)(=O)Nc4ccccc4OC)c3)CC2)c1 ?
SR-BI DiI inh: 77.4*; SR-BI uptake up: -77.4; H9c2 TAG inh: 8.4; SMARCA2 act: -2.1; Vif inh: 0.7

How did Cc1ccnc(Nc2nc(-c3ccc(O)cc3O)cs2)c1 do in these assays?
SR-BI DiI inh: 83.0*; SR-BI uptake up: -83.0; H9c2 TAG inh: 1.2; SMARCA2 act: 2.0; Vif inh: -7.5

What do the screens show for `CCc1ccc(C(=O)CSc2nc3ccccc3c(=O)[nH]2)cc1`?
SR-BI DiI inh: 4.2; SR-BI uptake up: -4.2; SMARCA2 act: 1.7; Vif inh: -2.4

How did O=S1(=O)CC2c3ccccc3CCN2CN1Cc1ccccc1 (stereo unspecified) do in these assays?
SMARCA2 act: -2.2

Results for COCc1cc(C)nc2sc(C(=O)Nc3ccccc3Br)c(N)c12 ?
SR-BI DiI inh: 79.4*; SR-BI uptake up: -79.4; SMARCA2 act: 0.7; Vif inh: -11.3

How did CCOc1ccc(NC(=O)CN(C)C(=O)CCCOc2ccc(Br)cc2)cc1OCC do in these assays?
SR-BI DiI inh: 82.8*; SR-BI uptake up: -82.8; H9c2 TAG inh: -39.5; SMARCA2 act: 0.0; Vif inh: -2.9

What do the screens show for `O=C(Nc1ccc2c(c1)OCO2)Nc1ccc2c(c1)OCO2`?
SR-BI DiI inh: -40.2; SR-BI uptake up: 40.2; SMARCA2 act: 3.6; Vif inh: -1.8

Results for Brc1ccc(CN2CCN(c3ncc(Cc4ccccc4)cn3)CC2)cc1 ?
SMARCA2 act: -6.5

How did O=C(N/N=C/c1ccccn1)c1ccccc1 do in these assays?
SR-BI DiI inh: -18.0; SR-BI uptake up: 18.0; SMARCA2 act: 4.3; Vif inh: -3.2

How did COc1cccc(/C=N/Nc2ncccc2[N+](=O)[O-])c1OC do in these assays?
SR-BI DiI inh: 17.8; SR-BI uptake up: -17.8; H9c2 TAG inh: 12.5; SMARCA2 act: -1.3; Vif inh: 4.8

Results for CCOC(=O)C1(C)NC(c2ccco2)C2C(=O)N(c3ccc(C)cc3)C(=O)C21 (stereo unspecified) ?
SR-BI DiI inh: -3.4; SR-BI uptake up: 3.4; H9c2 TAG inh: -21.4; SMARCA2 act: -4.2; Vif inh: 4.5

Results for CC1(C)CC(=O)C2=C(C1)N(Cc1ccco1)C(=O)NC2(C(F)(F)F)C(F)(F)F ?
SR-BI DiI inh: -31.5; SR-BI uptake up: 31.5; SMARCA2 act: 2.9; Vif inh: 54.3*

How did CCOC(=O)N[C@@H](CC(C)C)C(=O)N1CCC[C@H]1C(=O)NCc1ccccc1 do in these assays?
SMARCA2 act: -0.8

What do the screens show for `Cc1onc(-c2ccccc2Cl)c1C(=O)N1CCN(C)CC1`?
SR-BI DiI inh: -2.0; SR-BI uptake up: 2.0; SMARCA2 act: 0.2; Vif inh: 50.7*

Results for CCOC(=O)N1CCN(S(=O)(=O)c2ccc(C(=O)NNc3nc4ccc(Cl)cc4s3)cc2)CC1 ?
SR-BI DiI inh: 128.2*; SR-BI uptake up: -128.3; H9c2 TAG inh: -5.9; Vif inh: -3.3

What do the screens show for `COc1ccc(-c2cc(=O)c3cc(O)ccc3o2)cc1`?
SR-BI DiI inh: -4.6; SR-BI uptake up: 4.6; SMARCA2 act: 6.8; Vif inh: 2.2

How did Cc1ccc(C)c(Cn2c(O)c(N=NC(=S)Nc3ccccc3F)c3ccccc32)c1 do in these assays?
SR-BI DiI inh: 84.3*; SR-BI uptake up: -84.3; H9c2 TAG inh: 39.8; SMARCA2 act: -2.1; Vif inh: 21.2

How did Cn1cc(CN2CCN(c3ncccn3)CC2)c(-c2cccc(Cl)c2)n1 do in these assays?
SR-BI DiI inh: 5.8; SR-BI uptake up: -5.8; H9c2 TAG inh: -16.5; SMARCA2 act: -2.7; Vif inh: -4.6

Results for O=C(CN(C(=O)c1ccccc1)C(=O)c1ccccc1)OCc1ccccc1 ?
SR-BI DiI inh: 3.3; SR-BI uptake up: -3.3; H9c2 TAG inh: -14.7; SMARCA2 act: -3.3; Vif inh: 77.5*

What do the screens show for `CN1c2cccc3cccc(c23)N(C)C1(C)C`?
SR-BI DiI inh: -4.1; SR-BI uptake up: 4.1; H9c2 TAG inh: -17.8; SMARCA2 act: -1.4; Vif inh: 1.2

Results for C=C(CN(C)C)C(=O)c1ccc(C)cc1C ?
SR-BI DiI inh: 85.0*; SR-BI uptake up: -85.0; H9c2 TAG inh: 8.0; SMARCA2 act: -10.8; Vif inh: -10.1

What do the screens show for `CCCCN1CCCOc2cc(Br)ccc2S1(=O)=O`?
SMARCA2 act: -0.8

Results for COc1cc(OC)cc(C(=O)Nc2nc(CC(=O)NCc3ccccc3OC)cs2)c1 ?
SR-BI DiI inh: 70.0*; SR-BI uptake up: -70.0; H9c2 TAG inh: -8.2; SMARCA2 act: -1.5; Vif inh: 0.9

What do the screens show for `O=C(Cc1cccs1)N1CCN(S(=O)(=O)c2ccccc2)CC1`?
SR-BI DiI inh: 3.9; SR-BI uptake up: -3.9; SMARCA2 act: 0.2; Vif inh: 3.8

Results for COc1ccc(CCNC(=O)c2cccc(NC(=O)CC3SC(N4CCCCC4)=NC3=O)c2)cc1OC (stereo unspecified) ?
SR-BI DiI inh: 77.5*; SR-BI uptake up: -77.6; H9c2 TAG inh: 10.1; SMARCA2 act: -1.3

Results for CCC(CC)c1nnc(NC(=O)C2CSC3(C)CCC(=O)N23)s1 (stereo unspecified) ?
SR-BI DiI inh: 20.2; SR-BI uptake up: -20.2; H9c2 TAG inh: 3.6; SMARCA2 act: -3.5; Vif inh: -10.6

How did COC(=O)C1=C(C)N(CC(C)C)C(=S)NC1c1cccc(Br)c1 (stereo unspecified) do in these assays?
SMARCA2 act: -4.6
